Results: ChEMBL document CHEMBL4382221, “First-in-class DAPK1/CSF1R dual inhibitors: Discovery of 3,5-dimethoxy-N-(4-(4-methoxyphenoxy)-2-((6-morpholinopyridin-3-yl)amino)pyrimidin-5-yl)benzamide as a potential anti-tauopathies agent” (Eur J Med Chem, 2019)
pIC50: −log10 of the molar value. Activity calls are given as the source filed them. The calls are words filed in the database; no cut-off is given here.

Tests used:
[1] = biological target: T1, Macrophage colony-stimulating factor 1 receptor (Homo sapiens, UniProt P07333); test: Inhibition of human CSF1R at 10 uM using poly[Glu:Tyr] (4:1) as substrate after 120 mins in presence of 10 uM [gamma-33P]-ATP by filtration method relative to control
T1 sequence (P07333 whole entry): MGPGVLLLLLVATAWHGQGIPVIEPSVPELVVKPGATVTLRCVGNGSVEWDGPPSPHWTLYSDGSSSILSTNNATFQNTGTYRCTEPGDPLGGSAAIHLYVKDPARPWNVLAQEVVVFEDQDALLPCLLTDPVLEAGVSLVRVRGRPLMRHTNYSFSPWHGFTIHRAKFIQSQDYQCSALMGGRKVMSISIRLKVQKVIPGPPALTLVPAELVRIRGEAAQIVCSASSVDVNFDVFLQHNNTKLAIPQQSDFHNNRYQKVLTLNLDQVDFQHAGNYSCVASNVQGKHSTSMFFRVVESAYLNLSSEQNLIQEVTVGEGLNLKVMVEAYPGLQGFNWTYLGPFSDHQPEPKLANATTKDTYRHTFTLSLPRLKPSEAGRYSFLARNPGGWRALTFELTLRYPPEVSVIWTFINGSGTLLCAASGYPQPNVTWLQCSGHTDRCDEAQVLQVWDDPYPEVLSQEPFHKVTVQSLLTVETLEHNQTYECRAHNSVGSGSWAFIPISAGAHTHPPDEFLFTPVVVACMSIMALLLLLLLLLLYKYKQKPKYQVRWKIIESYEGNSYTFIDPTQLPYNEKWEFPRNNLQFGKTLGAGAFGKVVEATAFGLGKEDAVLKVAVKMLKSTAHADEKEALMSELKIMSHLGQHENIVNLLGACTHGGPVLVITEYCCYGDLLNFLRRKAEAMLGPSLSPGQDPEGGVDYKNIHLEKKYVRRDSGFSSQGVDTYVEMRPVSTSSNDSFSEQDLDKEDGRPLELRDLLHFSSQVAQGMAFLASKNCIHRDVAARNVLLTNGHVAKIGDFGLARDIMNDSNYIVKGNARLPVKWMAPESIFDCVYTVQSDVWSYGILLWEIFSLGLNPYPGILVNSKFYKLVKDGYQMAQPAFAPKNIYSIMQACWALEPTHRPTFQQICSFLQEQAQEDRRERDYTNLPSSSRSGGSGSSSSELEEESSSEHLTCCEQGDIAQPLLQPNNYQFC
In short: (§1)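 Radiometric HotSpot assay measuring substrate phosphorylation directly, with 10 μM ATP. Single-dose screen at 10 μM in duplicate, reported as mean % inhibition from two independent experiments.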

[2] = biological target: T2, Death-associated protein kinase 1 (Homo sapiens, UniProt P53355); test: Inhibition of human DAPK1 (1 to 363 residues) at 10 uM using KKLNRTLSFAEPG as substrate after 120 mins in presence of 10 uM [gamma-33P]-ATP by filtration method relative to control; in short: as §1
Target sequence in this assay (P53355 whole entry, looked up, the tested form may be a part): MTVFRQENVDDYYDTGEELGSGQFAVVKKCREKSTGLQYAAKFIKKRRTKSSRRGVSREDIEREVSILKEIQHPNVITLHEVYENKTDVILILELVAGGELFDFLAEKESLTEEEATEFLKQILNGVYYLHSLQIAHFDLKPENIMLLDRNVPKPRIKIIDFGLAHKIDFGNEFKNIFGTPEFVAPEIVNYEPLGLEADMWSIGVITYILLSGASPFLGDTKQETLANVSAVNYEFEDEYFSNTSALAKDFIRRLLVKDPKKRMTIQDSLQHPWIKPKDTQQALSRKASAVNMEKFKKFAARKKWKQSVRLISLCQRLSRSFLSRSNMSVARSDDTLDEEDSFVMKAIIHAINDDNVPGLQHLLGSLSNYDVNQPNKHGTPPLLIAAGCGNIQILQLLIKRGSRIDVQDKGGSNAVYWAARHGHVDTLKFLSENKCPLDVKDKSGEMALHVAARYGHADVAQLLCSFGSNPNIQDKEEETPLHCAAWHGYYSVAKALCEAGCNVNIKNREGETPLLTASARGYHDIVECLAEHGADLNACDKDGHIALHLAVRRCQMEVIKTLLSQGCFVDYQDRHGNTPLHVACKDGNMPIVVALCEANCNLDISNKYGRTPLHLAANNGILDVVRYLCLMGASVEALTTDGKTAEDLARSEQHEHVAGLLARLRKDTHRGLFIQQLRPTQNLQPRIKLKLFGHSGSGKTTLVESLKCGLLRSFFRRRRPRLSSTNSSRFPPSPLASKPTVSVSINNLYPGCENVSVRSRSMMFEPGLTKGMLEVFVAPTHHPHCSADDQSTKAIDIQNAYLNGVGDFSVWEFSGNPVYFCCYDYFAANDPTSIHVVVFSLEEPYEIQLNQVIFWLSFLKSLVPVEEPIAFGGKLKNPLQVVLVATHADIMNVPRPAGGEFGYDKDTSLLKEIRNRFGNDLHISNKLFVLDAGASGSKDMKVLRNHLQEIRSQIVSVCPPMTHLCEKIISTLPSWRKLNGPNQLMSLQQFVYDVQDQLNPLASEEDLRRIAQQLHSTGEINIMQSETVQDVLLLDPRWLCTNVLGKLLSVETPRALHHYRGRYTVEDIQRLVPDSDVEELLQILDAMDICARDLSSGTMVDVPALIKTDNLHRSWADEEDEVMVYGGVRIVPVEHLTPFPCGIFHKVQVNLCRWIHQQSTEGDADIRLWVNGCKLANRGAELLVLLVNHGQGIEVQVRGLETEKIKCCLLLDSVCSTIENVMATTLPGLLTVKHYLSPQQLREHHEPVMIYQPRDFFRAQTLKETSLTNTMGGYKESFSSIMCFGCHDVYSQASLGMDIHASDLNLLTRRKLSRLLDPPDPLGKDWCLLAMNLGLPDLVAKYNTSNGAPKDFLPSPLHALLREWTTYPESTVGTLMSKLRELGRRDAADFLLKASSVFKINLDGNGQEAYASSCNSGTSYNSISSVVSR

[3] = biological target: T2, Death-associated protein kinase 1; test: Inhibition of human DAPK1 (1 to 363 residues) at 20 uM using KKLNRTLSFAEPG as substrate after 120 mins in presence of 10 uM [gamma-33P]-ATP by filtration method relative to control
In short: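 Radiometric HotSpot kinase assay with 10 μM ATP. Compound tested at a single 20 μM concentration, reported as mean % inhibition from two independent experiments.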
Target sequence in this assay (P53355 whole entry, looked up, the tested form may be a part): as above

[4] = biological target: T2, Death-associated protein kinase 1; test: Inhibition of human DAPK1 (1 to 363 residues) using KKLNRTLSFAEPG as substrate after 120 mins in presence of 10 uM [gamma-33P]-ATP by filtration method
In short: (§2)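 Radiometric HotSpot assay with direct measurement of phosphorylated substrate at 10 μM ATP. IC50 was taken from a duplicate 10-dose series, 3-fold dilutions starting at 20 μM, reported as mean.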
Target sequence in this assay (P53355 whole entry, the tested form may be a part): as the sequence (P53355 whole entry, looked up, the tested form may be a part) above

[5] = biological target: T2, Death-associated protein kinase 1; test: Inhibition of DAPK1 in HEK293 tau-BiFC cells assessed as reduction in forskolin-induced tau aggregation at 1 to 50 uM after 48 hrs by Hoechst staining based HCS analysis; type: cell-based
In short: (§3)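 HEK293 cells expressing tau-BiFC were exposed to compounds at 50, 10 and 1 μM with forskolin (30 μM) as the tau aggregation activator for 48 h. BiFC fluorescence intensity was quantified as the read-out. Data are mean ± SD.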
Target sequence in this assay (P53355 whole entry, looked up, the tested form may be a part): as above

[6] = biological target: T1, Macrophage colony-stimulating factor 1 receptor; test: Inhibition of human CSF1R using poly[Glu:Tyr] (4:1) as substrate after 120 mins in presence of 10 uM [gamma-33P]-ATP by filtration method; in short: as §2
[7] = biological target: T2, Death-associated protein kinase 1; test: Inhibition of DAPK1 in HEK293 tau-BiFC cells assessed as reduction in forskolin-induced tau aggregation at 10 uM after 48 hrs by Hoechst staining based HCS analysis; type: cell-based; in short: as §3
Target sequence in this assay (P53355 whole entry, looked up, the tested form may be a part): as above

[8] = biological target: T2, Death-associated protein kinase 1; test: Inhibition of DAPK1 in HEK293 tau-BiFC cells assessed as reduction in forskolin-induced tau aggregation at 50 uM after 48 hrs by Hoechst staining based HCS analysis; type: cell-based; in short: as §3
Target sequence in this assay (P53355 whole entry, looked up, the tested form may be a part): as above

inhibition [1]	pIC50 [6]	Compound	inhibition [2]	inhibition [3]	pIC50 [4]	inhibition [5]	inhibition [7]	inhibition [8]
28.4%	–	COc1ccc(Oc2nc(Nc3ccc(N4CCCCC4)nc3)ncc2NC(N)=O)cc1	31.7%	–	–	–	–	–
74.7%	5.31	COc1ccc(Oc2nc(Nc3ccc(N4CCOCC4)cc3)ncc2NC(=O)c2cccc(C(F)(F)F)c2)cc1	–	69.7%	5.58	inactive	–	–
35.2%	–	COc1ccc(Oc2nc(Nc3ccc(F)cc3)ncc2NC(=O)c2cc(OC)cc(OC)c2)cc1	65%	–	5.37	–	inactive	Active
35.4%	–	COc1ccc(Oc2nc(Nc3ccc(N4CCOCC4)nc3)ncc2NC(N)=O)cc1	19.7%	–	–	–	–	–
76%	5.76	COc1ccc(Oc2nc(Nc3ccc(N4CCCCC4)nc3)ncc2NC(=O)c2cc(OC)cc(OC)c2)cc1	67.3%	–	5.57	–	–	Active
21%	–	COc1ccc(Oc2nc(Nc3ccc(F)cc3)ncc2NC(N)=O)cc1	17.1%	–	–	–	–	–
77.6%	5.89	COc1cccc(Oc2nc(Nc3ccc(N4CCOCC4)cc3)ncc2NC(N)=O)c1	15.8%	–	–	–	–	–
